In assay [1] the test system is P388. Briefly: Cytotoxic activity of compound against Murine P388 Leukemia. The note with it: Mus musculus, P388; read-out: IC50. Type of assay: functional, cell-based, Mus musculus. The method, boiled down:
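Murine P388 cells were cultured in EMEM with 10% FBS, 2 mM glutamine, 50 units/mL penicillin and 50 μg/mL streptomycin. They were seeded at (1–2) × 10^4 cells/mL without preincubation and exposed to varying concentrations for 72 h at 37 °C, 5% CO2. MTT was then added for 4 h, formazan dissolved in DMSO and read at 570/690 nm.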

The subject of the next assay is A-427. Briefly: Cytotoxic activity of compound against A-427 lung human tumor cell line. The format is functional, cell-based. In short, it runs like this:
(§1)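 Cells were kept in EMEM with 10% FBS, 2 mM glutamine, NEAA and 1 mM sodium pyruvate. They were seeded at (1–2) × 10^4 cells/mL and preincubated for 24 h. They were then exposed to graded concentrations for 72 h at 37 °C in 5% CO2. MTT was added for a further 4 h and the formazan dissolved in DMSO, with absorbance at 570/690 nm.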

The test system of a further assay is SK-OV-3. Briefly: Cytotoxic activity of compound against SK-OV-3 ovary human tumor cell line. Type of assay: functional, cell-based. The note with it: SK-OV-3, Female gonad. The method, boiled down: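 SK-OV-3 cells were maintained in McCoy's 5A with 15% FBS. After seeding at (1–2) × 10^4 cells/mL and 24 h preincubation, wells received graded concentrations for 72 h at 37 °C, 5% CO2. A 4 h MTT incubation followed, with DMSO solubilization and absorbance at 570/690 nm.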

For assay [2], the system named is P388. The assay is described as follows: In vitro antitumor activity of compound against P388 leukemia cells at a dose of […] mg/kg. More on the design: concentration or dose not given beside the values. Type of assay: functional, Mus musculus.
In the next assay the target is DNA topoisomerase II (Homo sapiens, UniProt P11388+Q02880). The assay is described as follows: Inhibitory activity in a DNA cleavage assay using HeLa DNA topoisomerase II yielding its effective concentration. The format is protein assay.
Another assay concerns HT-29. Briefly: Cytotoxic activity of compound against HT-29 colon human tumor cell line. The format is functional, cell-based. The method, boiled down:
(§2)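 Culture was in McCoy's 5A with 10% FBS. Cells were seeded at (1–2) × 10^4 cells/mL, preincubated for 24 h, then incubated with various concentrations for 72 h at 37 °C under 5% CO2. MTT was added for 4 h and the formazan dissolved in DMSO, with A570 read against 690 nm.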

Assay [3] has as its system P388. The assay is described as follows: […] antitumor activity of compound against P388 leukemia cells at a dose of 50 mg/kg. Type of assay: functional, Mus musculus. The method, boiled down: (§3)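 In vivo study: BDF1 mice received 10^6 P388 leukemia cells ip as diluted ascites fluid. Test compounds were suspended in 0.4% CMC and given ip on days 1 and 5 after implantation, with seven mice per group. The endpoint is T/C% = median survival time of the treated group / median survival time of controls × 100.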

Assay [4] has as its system P388. The assay is described as follows: […] antitumor activity of compound against P388 leukemia cells at a dose of 3.13 mg/kg. The format is functional, Mus musculus. The method, boiled down: as §3
Assay [5] can be described thus: Cytotoxic activity of compound against SCaBER bladder squamous human tumor cell line. The format is functional, cell-based. In short, it runs like this: as §1
A further assay concerns G-361. The assay is described as follows: Cytotoxic activity of compound against G-361 melanoma human tumor cell line. The format is functional, cell-based. In short, it runs like this:
as §2

A short description of assay [6]: Cytotoxic activity of compound against AZ-521 stomach human tumor cell line. The format is functional. The method, boiled down:
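AZ-521 cells were grown in EMEM with 10% FBS, 2 mM glutamine and NEAA. They were plated at (1–2) × 10^4 cells/mL and preincubated for 24 h, then treated with a range of concentrations for 72 h at 37 °C, 5% CO2. After a 4 h MTT step, the formazan was dissolved in DMSO and read at 570 nm (reference 690 nm).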

Assay [7] has as its system P388. The assay is described as follows: […] antitumor activity f compound against P388 leukemia cells at a dose of […] mg/kg. Type of assay: functional, Mus musculus.

SMILES strings stand for the structures.

On to `Cl.NC1CCN(c2nc3c(cc2F)c(=O)c(C(=O)O)cn3-c2nccs2)C1` (stereo not given), for which the IC50 was 0.021 µg/mL with P388 [1]; 0.22 µg/mL in the assay with A-427; 0.93 µg/mL with SK-OV-3; above 200 µg/mL at DNA topoisomerase II; 1.2 µg/mL with HT-29; 0.34 µg/mL in assay [5]. The figures for the IC50 (in the assay with G-361; in [6]) were 0.39 µg/mL and 0.35 µg/mL, respectively. Also, the T/C in the assay with P388 [2] was 213%; in the assay on P388 [3], above 375%; in the assay on P388 [4], 150%.

With `Cl.O=C(O)c1cn(-c2nccs2)c2nc(N3CCC(O)C3)c(F)cc2c1=O` (stereo not given), the IC50 in the assay on P388 [1] stood at 0.036 µg/mL. Further, the T/C in the assay on P388 [3] is on record as 225%; in the assay on P388 [4], 138%; with P388 [7] it was 175%.

As usually defined, the IC50 is the midpoint of a concentration-inhibition curve. The term T/C denotes the ratio of treated to control.
